Laboratory results from ChEMBL document CHEMBL5120755, “A new strategy for hit generation: Novel in cellulo active inhibitors of CYP121A1 from Mycobacterium tuberculosis via a combined X-ray crystallographic and phenotypic screening approach (XP screen)” (Eur J Med Chem, 2022).

Tests used:
[1] = Inhibition of Mycobacterium tuberculosis CYP121A1 mediated cYY conversion to mycocyclosin assessed as fold change in cYY level at 100 uM incubated for 2 hrs in the presence of NADPH by LC-MS activity assay relative to clotrimazole; assay type: ADME; settings: recombinant enzyme
[2] = Inhibition of cYY binding to Mycobacterium tuberculosis CYP121A1 expressed in Escherichia coli HMS174 (DE3) assessed as dissociation constant of cYY preincubated with compound followed by substrate addition by competitive UV-visible spectroscopic analysis; assay type: ADME
How it was run: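 CYP121A1 at 5 μM. […] UV-vis difference spectra processed as for direct titrations and fitted to the Hill equation for Kd.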

[3] = system: Mycobacterium tuberculosis; assay: Antimycobacterial activity against Mycobacterium tuberculosis H37Rv assessed as inhibition of bacterial growth in presence of middlebrook 7H9/ADC/tyloxapol/glycerol medium measured for 1 week by resazurin based colorimetric assay; assay type: functional; settings: 168 h, time 1 weeks
How it was run: (§1)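 Mtb H37Rv grown in 7H9 with 10% ADC, 0.05% tyloxapol, 0.02% glycerol to OD600 ~1, then pre-adapted 8 days at 37 °C in the test medium (c7H9, 7H9-Low BSA or MMM-Ch). DMSO stocks serially diluted, 400 to 0.78 μM, about 10^5 CFU per well. Incubated at 37 °C for 1 week (c7H9, Low BSA) or 2 weeks (MMM-Ch). 0.02% resazurin added for 1 day more. MIC90 read visually as lowest concentration with no colour change.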

[4] = system: Mycobacterium tuberculosis; assay: Antimycobacterial activity against Mycobacterium tuberculosis H37Rv assessed as inhibition of bacterial growth in presence of middlebrook 7H9/BSAADN//tyloxapol/glycerol medium measured for 1 week by resazurin based colorimetric assay; assay type: functional; settings: 168 h, time 1 weeks; how it was run: as §1
[5] = system: Mycobacterium tuberculosis; assay: Antimycobacterial activity against Mycobacterium tuberculosis H37Rv assessed as inhibition of bacterial growth in presence of Mycobacterial minimal medium with cholesterol measured for 2 weeks by resazurin based colorimetric assay; assay type: functional; settings: 336 h; how it was run: as §1
[6] = Binding affinity to Mycobacterium tuberculosis CYP121A1 expressed in Escherichia coli HMS174 (DE3) assessed as thermal stability by measuring increase in melting temperature at 1mM by SYPRO orange dye based differential scanning fluorimetry assay; settings: 1000 µM
How it was run: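 Protein at 5 μM in 100 mM potassium phosphate pH 6.9 with 2.5× Sypro Orange. Ligand 1 mM final, 4% DMSO-d6. Scanned 25–95 °C in 0.5 °C steps of 30 s. Positive Tm shifts repeated in triplicate and averaged over four runs.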

[7] = Binding affinity to Mycobacterium tuberculosis CYP121A1 expressed in Escherichia coli HMS174 (DE3) assessed as dissociation constant by isothermal titration calorimetry; assay type: ADME
How it was run: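 Untagged His-purified CYP121A1 at 50 μM in 50 mM Tris-HCl, 1 mM EDTA, pH 7.2, with 10% DMSO-d6. Ligand at 0.5 or 2.5 mM final. One 0.2 μL injection discarded, then 19 injections of 2 μL at 120 s intervals, 25 °C. Ligand-into-buffer heats subtracted. One-site fit, N fixed at 1 for weak binders or left free.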

Structure (SMILES) | fold change (FC) [1] | other results
COc1ccc2[nH]cc(CCc3ccncc3)c2c1 | 1 | –
c1ccc2c(CCc3ccnc(N4CCOCC4)n3)c[nH]c2c1 | 4.7 | Kd [2]: 25.2 µM
Brc1ccc2c(c1)N(c1nccc(CCc3c[nH]c4ccccc34)n1)CCO2 | 0.3 | –
Fc1ccc2[nH]cc(CCc3ccnc(N4CCOCC4)n3)c2c1 | 10.6 | –
c1ccc2c(CCc3ccnc(N4CCCOCC4)n3)c[nH]c2c1 | 4.7 | –
N[C@H](Cc1c[nH]c2ccccc12)c1nc(-c2ccc(OC(F)(F)F)cc2)cs1 | – | MIC90 [3]: 40 µM; MIC90 [4]: 40 µM; MIC90 [5]: 40 µM
FC(F)(F)Oc1ccc2[nH]cc(CCc3ccnc(N4CCOCC4)n3)c2c1 | 1.1 | –
Cn1cc(CCc2ccnc(N3CCOCC3)n2)c2ccccc21 | 2.1 | –
c1ccc2c(CCc3nc4c(c(N5CCOCC5)n3)CNC4)c[nH]c2c1 | 4.1 | deltaTm [6]: 3.5 °C
c1ccc2c(CCc3ccncc3)c[nH]c2c1 | 1.1 | –
Fc1ccc2[nH]cc(CCc3ccncc3)c2c1 | 3.5 | –
N[C@H](Cc1c[nH]c2ccccc12)c1nc(-c2ccccc2)cs1 | – | MIC90 [3]: 40 µM; MIC90 [4]: 40 µM; MIC90 [5]: 40 µM
COC1CN(c2nccc(CCc3c[nH]c4ccc(Br)cc34)n2)C1 | 1.8 | –
Brc1ccc2[nH]cc(CCc3ccnc(N4CCOCC4)n3)c2c1 | 3.8 | –
Brc1ccc2[nH]cc(CCc3ccncc3)c2c1 | 1.3 | –
FC(F)(F)Oc1ccc2[nH]cc(CCc3ccncc3)c2c1 | 1.2 | –
c1ccc2c(c1)OCCN2c1nccc(CCc2c[nH]c3ccccc23)n1 | 0.1 | Kd [2]: 17.5 µM
c1ccc2c(CCc3nc4c(c(N5CC6CCC(C5)O6)n3)CNC4)c[nH]c2c1 | – | deltaTm [6]: 2.4 °C
COC1CN(c2nccc(CCc3c[nH]c4ccccc34)n2)C1 | 1.2 | –
c1ccc2c(CCc3nc4c(c(N5CCOCC5)n3)CCNC4)c[nH]c2c1 | 1.3 | deltaTm [6]: 1 °C
Nc1[nH]nc(-c2ccc(O)cc2)c1-c1ccc(O)cc1 | – | deltaTm [6]: 1 °C; Kd [7]: 20 µM
c1ccc2c(CCc3ccncn3)c[nH]c2c1 | 1.8 | deltaTm [6]: 3.5 °C
N[C@H](Cc1c[nH]c2ccccc12)c1nc(-c2ccccn2)cs1 | – | MIC90 [3]: 40 µM; MIC90 [4]: 40 µM; MIC90 [5]: 40 µM
Oc1ccc2[nH]cc(CCc3ccnc(N4CCOCC4)n3)c2c1 | 3.5 | deltaTm [6]: 0.5 °C
Clc1ccc2[nH]cc(CCc3ccncc3)c2c1 | 2.3 | –
Ic1ccc2[nH]cc(CCc3ccncc3)c2c1 | 1.9 | –
